Data as given in ChEMBL document CHEMBL1134306, “New antimitotic agents with activity in multi-drug-resistant cell lines and in vivo efficacy in murine tumor models” (J Med Chem, 2001).

Legend:
HCT-15 = assay: Effective dose against HCT-15 cell line.; format: functional; conditions: Homo sapiens, read-out: ED50 (the source's name)
Outline: (§1)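 HCT-15 (MDR+) or NCI-H460 (MDR−) cells in growth medium treated with compounds over a range of concentrations for 48 h. Cells then trypsinized and counted per well with a Coulter counter. ED50 derived from cell number. Compounds at 1 μM or below were retested in both lines. Values reported as mean ± SD.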

NCI-H460 = assay: Effective dose against NCI-H460 cell line.; format: functional; conditions: Homo sapiens, read-out: ED50 (the source's name); outline: as §1
[1] = (§2) Area under the curve following intravenous dosing, integrated compound concentration with respect to time, tested in vivo in mice; format: ADME, organism-based; conditions: mouse
[2] = Integrated compound concentration with respect to time following oral dosing, tested in vivo in mice; format: ADME, organism-based; conditions: mouse
[3] = Volume of distribution following intravenous dosing, tested in vivo in mice; format: ADME, organism-based; conditions: mouse, read-out: Vc
[4] = (§3) Maximum plasma concentration following intravenous dosing, tested in vivo in mice; format: ADME, organism-based; design: route intravenous; conditions: mouse, plasma
[5] = (§4) Half-life following intravenous dosing, tested in vivo in mice; format: ADME, organism-based; conditions: mouse
[6] = Oral bioavailability in mouse; format: ADME, organism-based; conditions: in vivo
[7] = Time to maximum plasma concentration following oral dosing, tested in vivo in mice; conditions: mouse, plasma
Mus musculus [8] = assay: as §2; format: ADME, organism-based
Mus musculus [9] = assay: as §3; format: ADME, organism-based; design: route intravenous; conditions: in vivo
Mus musculus [10] = assay: as §4; format: ADME, organism-based
Mus musculus [11] = assay: Time to maximum plasma concentration following oral dosing, tested in vivo in mice; conditions: in vivo

Row | Compound | EC50 (HCT-15) | EC50 (NCI-H460) | further results
1 | COc1cc(C2OC(c3cccc(N(C)C)c3)=NN2C(C)=O)cc(OC)c1OC (configuration not stated) | 0.16 µM | 0.26 µM | 
2 | COc1cc(OC)c(C2OC(c3ccc(N(C)C)cc3)=NN2C(C)=O)c(OC)c1 (configuration not stated) | 71 µM | 40 µM | 
3 | CC(=O)O[C@H]1C(=O)[C@@]2(C)[C@H]([C@H](OC(=O)c3ccccc3)[C@]3(O)C[C@H](OC(=O)[C@H](O)[C@@H](NC(=O)c4ccccc4)c4ccccc4)C(C)=C1C3(C)C)[C@]1(OC(C)=O)CO[C@@H]1C[C@@H]2O [PACLITAXEL] | 0.54 µM | 0.015 µM | 
4 | COc1cc(C2OC(c3ccc(N)c(C)c3)=NN2C(C)=O)cc2c1OCO2 (configuration not stated) | 0.62 µM | 0.63 µM | 
5 | COc1cc(C2OC(c3ccc(N(C)C)cc3)=NN2C(C)=O)cc(OC)c1OC(C)=O (configuration not stated) | 78 µM | 13 µM | 
6 | COc1cc(C2OC(c3ccc(N(C)C)cc3)=NN2C(=O)CO)cc(OC)c1OC (configuration not stated) | 0.026 µM | 0.043 µM | 
7 | COc1cc(-c2nnc(-c3ccc(N(C)C)cc3)o2)cc(OC)c1OC | 92 µM | 106 µM | 
8 | COc1cc(OC)c(C2OC(c3ccc(N)c(C)c3)=NN2C(C)=O)cc1OC (configuration not stated) | 198 µM | 1000 µM | 
9 | COc1ccc(C2=NCC(c3cc(OC)c(OC)c(OC)c3)O2)cc1N (configuration not stated) | 0.082 µM | 0.073 µM | 
10 | COc1cc(C2OC(c3ccc(N)c(C)c3)=NN2C(C)=O)cc(OC)c1OC (configuration not stated) | 0.042 µM | 0.059 µM | AUC (Mus musculus [8]): 2109 ng·h/mL; AUC [2]: 147 ng·h/mL; Vd [3]: 2.2 L/kg; Cmax (Mus musculus [9]): 59 ng/mL; T1/2 (Mus musculus [10]): 66 min; bioavailability [6]: 7%; T max (Mus musculus [11]): 102 min
11 | COc1cc(C2OC(c3ccc(N(C)C)cc3)=NN2C(=O)CNC=O)cc(OC)c1OC (configuration not stated) | 0.035 µM | 0.04 µM | 
12 | COc1cc(C2OC(c3ccc(N(C)C)cc3)=NN2C(C)=O)cc(OC)c1OC (configuration not stated) | 0.033 µM | 0.044 µM | AUC (Mus musculus [8]): 3170 ng·h/mL; AUC [2]: 155 ng·h/mL; Vd [3]: 3.3 L/kg; Cmax (Mus musculus [9]): 113 ng/mL; T1/2 (Mus musculus [10]): 66 min; bioavailability [6]: 4.9%; T max (Mus musculus [11]): 24 min
13 | COc1cc(C2OC(c3ccc(N(C)C)cc3)=NN2C(=O)CNC(C)=O)cc(OC)c1OC (configuration not stated) | 0.18 µM | 0.48 µM | 
14 | COc1cc(C2CN=C(c3ccc4c(c3)CCCN4C)O2)cc(OC)c1OC (configuration not stated) | 0.66 µM | 0.32 µM | 
15 | COc1cc(C2OC(c3ccccc3N(C)C)=NN2C(C)=O)cc(OC)c1OC (configuration not stated) | 65 µM | 109 µM | 
16 | COc1cc(C2OC(c3ccc(N(C)C)cc3)=NN2C(=O)COC(C)=O)cc(OC)c1OC (configuration not stated) | 0.019 µM | 0.072 µM | 
17 | CC(=O)N1N=C(c2ccc(N(C)C)cc2)OC1c1cc(C)c(C)c(C)c1 (configuration not stated) | 1.5 µM | 5.7 µM | 
18 | COc1ccc(C2OC(c3ccc(N(C)C)cc3)=NN2C(C)=O)c(OC)c1OC (configuration not stated) | 7.5 µM | 6.8 µM | 
19 | COc1cc(-c2nnc(-c3ccc(N(C)C)cc3)s2)cc(OC)c1OC | 231 µM | 1000 µM | 
20 | COc1cc(C2OC(c3ccc(N(C)C)cc3)=NN2C(=O)CN(C)C)cc(OC)c1OC (configuration not stated) | 80 µM | 74 µM | 
21 | COc1cc(C2OC(c3ccc(N(C)C)cc3)=NN2C(=O)CN)cc(OC)c1OC (configuration not stated) | 0.65 µM | 0.66 µM | 
22 | COc1cc(-c2cc(-c3ccc(N)c(C)c3)nn2C(C)=O)cc(OC)c1OC | 365 µM | 1000 µM | 

The next lines start with results.

Row | EC50 (HCT-15) | EC50 (NCI-H460) | Compound | further results
23 | 0.096 µM | 0.12 µM | COc1cc(C2OC(c3ccc(N(C)C)cc3)=NN2C=O)cc(OC)c1OC (configuration not stated) | 
24 | 4.3 µM | 72 µM | COc1cc(C2CN=C(c3ccc4nc(O)oc4c3)O2)cc(OC)c1OC (configuration not stated) | 
25 | 0.61 µM | 0.82 µM | COc1cc(C2CN=C(c3ccc4c(c3)CCN4C)O2)cc(OC)c1OC (configuration not stated) | 
26 | 0.018 µM | 0.028 µM | COc1cc(C2CN=C(c3ccc4c(ccn4C)c3)O2)cc(OC)c1OC (configuration not stated) | AUC [1]: 5120 ng·h/mL; AUC [2]: 1780 ng·h/mL; Vd [3]: 1.4 L/kg; Cmax [4]: 799 ng/mL; half-life [5]: 114 min; bioavailability [6]: 35%; Tmax [7]: 24 min
27 | 2.4 µM | 8.3 µM | COc1cc(C2COC(c3ccc(N(C)C)cc3)O2)cc(OC)c1OC (configuration not stated) | 
28 | 40 µM | 106 µM | COC(=O)N1N=C(c2ccc(N(C)C)cc2)OC1c1cc(OC)c(OC)c(OC)c1 (configuration not stated) | 
29 | 0.12 µM | 0.35 µM | COc1cc(C2CN=C(c3ccc(N(C)C)cc3)O2)cc(OC)c1OC (configuration not stated) | AUC [1]: 3410 ng·h/mL; AUC [2]: 1660 ng·h/mL; Vd [3]: 3.3 L/kg; Cmax [4]: 891 ng/mL; half-life [5]: 48 min; bioavailability [6]: 49%; Tmax [7]: 54 min
30 | 0.15 µM | 0.53 µM | COc1cc(C2OC(c3ccc(N(C)C)cc3)=NN2C(=O)CN=[N+]=[N-])cc(OC)c1OC (configuration not stated) | 
31 | 0.097 µM | 0.116 µM | COc1cc(C2CN=C(c3ccc4[nH]ccc4c3)O2)cc(OC)c1OC (configuration not stated) | 
32 | 0.28 µM | 0.51 µM | COC(=O)c1c(OC)cc(C2OC(c3ccc(N)c(C)c3)=NN2C(C)=O)cc1OC (configuration not stated) | 
33 | 0.082 µM | 0.063 µM | COc1cc(C2CN=C(c3ccc(C)c(N)c3)O2)cc(OC)c1OC (configuration not stated) | 
34 | 178 µM | 60 µM | CCCCNC(=O)c1c(OC)cc(C2OC(c3ccc(N)c(C)c3)=NN2C(C)=O)cc1OC (configuration not stated) | 
35 | 45 µM | 33 µM | CCOC(=O)C(=O)N1N=C(c2ccc(N(C)C)cc2)OC1c1cc(OC)c(OC)c(OC)c1 (configuration not stated) | 
36 | 8.2 µM | 5.1 µM | COc1ccc(C2OC(c3ccc(N(C)C)cc3)=NN2C(C)=O)cc1OC (configuration not stated) | 
37 | 0.61 µM | 0.35 µM | COc1cc(C2SC(c3ccc(N(C)C)cc3)=NN2C(C)=O)cc(OC)c1OC (configuration not stated) | 
